# The list is not random: actives were taken first. Their share in the collection is about 6.8%.
# PHOSPHO1 inh – inhibitors of human PHOSPHO1 phosphatase | Q8TCT1 | recombinant PHOSPHO1, absorbance phosphatase assay | inhibition, % at 13.3 µM | hit rate 1.1% among 290,000; in the data active = inhibition above about 60%
# Target sequence (Q8TCT1 whole entry, looked up): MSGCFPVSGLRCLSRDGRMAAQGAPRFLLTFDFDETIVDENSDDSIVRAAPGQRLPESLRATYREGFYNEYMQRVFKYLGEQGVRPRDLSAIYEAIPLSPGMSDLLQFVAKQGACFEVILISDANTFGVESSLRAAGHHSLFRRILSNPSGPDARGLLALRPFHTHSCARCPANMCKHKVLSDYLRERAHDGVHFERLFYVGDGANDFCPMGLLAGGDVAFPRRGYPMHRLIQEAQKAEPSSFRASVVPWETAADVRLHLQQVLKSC
# AI-2 QS modul – Vibrio harveyi AI-2 quorum sensing modulation | Vibrio harveyi JMH597 AI-2 luminescence/OD600 ratio, 9 h; active compounds read low; strain lacks LuxN and CqsS sensors; 0 = neutral-control median | activity change, % at 7.5 µM | hit rate 0.4% among 300,000 | AID 2094; in the data active = activity change below about -75%, passing the limit was not always enough; inconclusive = no clear call, values can overlap the other calls;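 also: luminescence divided by OD600 gain over 9 h not by final OD600 alone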
# HSF-1 act – increases HSF-1 driven luciferase reporter signal | NIH3T3-HGL HSF-1 luciferase reporter, MG132, 8 h; 100% = twice DMSO control signal | activation, % at 9 µM | hit rate 1.7% among 300,000;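 active = mean replicate activation of at least 50% with a set share of replicates each reaching 50%; inconclusive = only one of those two conditions met; inactive = mean below 50% and too few replicates reaching it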;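 also: 0% = median of the neutral control wells and 100% = twice that signal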
# ALR inh – blocks human ALR sulfhydryl oxidase activity | P55789 | purified ALR, DTT oxidation, H2O2 HRP-luminol luminescence | inhibition, % (no concentration beside the values) | hit rate 3.8% among 290,000 | AID 485317;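 active = mean replicate inhibition above about 79%, with every replicate also reaching it, limit read from the data; inconclusive = only one of the two criteria met; inactive = mean below limit and not every replicate reaching it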
# Target sequence (P55789 whole entry, looked up): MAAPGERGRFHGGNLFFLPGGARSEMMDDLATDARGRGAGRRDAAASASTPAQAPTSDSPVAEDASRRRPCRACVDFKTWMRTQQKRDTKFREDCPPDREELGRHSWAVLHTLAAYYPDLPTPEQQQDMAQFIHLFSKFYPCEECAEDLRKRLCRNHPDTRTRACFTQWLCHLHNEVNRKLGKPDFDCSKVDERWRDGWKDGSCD
# HSF1 inhib – HSF1 inhibition. NIH3T3-HGL HSE-luciferase, MG132-induced, luminescence 8 h; active compounds read low. AID 2098. hit rate 0.77% among 300,000. activity change, negative = inhibition, % at 7.5 µM (by protocol);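 active = more than half of replicate wells show activity change below -50%, luminescence cut by over half; inconclusive = some wells, but at most half, below -50%; inactive = no replicate well below -50%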;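 also: luciferase reports HSF-1 transcriptional activity via heat shock element; 0% = median of DMSO wells and -100% = zero luminescence signal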
# HCV core dimer – blocks dimerization of HCV core protein; inhibition, % at 5 µM; hit rate 0.33% among 300,000; TR-FRET GST/Flag-core106 dimerization, 1536-well;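 active = inhibition above the mean of all tested compounds plus 3 SD, set per screening campaign, cut at about 45% in these data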
#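 Assay system: tagged HCV core106 pair (GST and Flag); medium: KF-containing HEPES buffer, pH 7.45, DTT, CHAPS, BSA; also added: Eu donor and XL665 acceptor anti-tag antibodies; dosing: 5 µM single dose; timing: compound-protein-antibody incubation 4 h at 22.5 °C; signal: TR-FRET 671 and 617 nm emission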
# JMH597 growth rt – retest: inhibitors of Vibrio harveyi JMH597 growth | growth inhibition, % at 7.5 µM | hit rate 1% among 750 | shares compounds with AI-2 QS modul | OD600 absorbance, 9 h; lacks LuxN and CqsS sensors;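 active = every replicate shows growth inhibition above 50%; inconclusive = at least half, but not all, replicates pass that cutoff; inactive = fewer than half of replicates pass it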
# BB721 const-QS lum – retest counter-screen: lowers luminescence of constitutive-QS Vibrio harveyi BB721. hit rate 95% among 750. inhibition, % at 7.5 µM. shares compounds with AI-2 QS modul. AID 2727. 9 h;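 active = inhibition above about 80% in every replicate, not just on average, limit read from the data; inconclusive = at least half of replicates past the limit, but not all; inactive = fewer than half of replicates past the limit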
# BB721 growth – retest: blocks Vibrio harveyi BB721 growth | hit rate 3% among 750 | shares compounds with AI-2 QS modul | AID 2728 | OD600 absorbance, 9 h | growth inhibition, % at 7.5 µM;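 active = every replicate shows growth inhibition above 50%; inconclusive = at least half but not all replicates above 50% inhibition; inactive = under half of replicates above 50% inhibition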
# AI-2 QS JMH597 – Vibrio harveyi AI-2 signaling luminescence modulation – JMH597 strain, confirmation. inhibition, % at 7.5 µM. AID 2736. shares compounds with AI-2 QS modul. hit rate 97% among 750. Vibrio harveyi JMH597 AI-2 quorum sensing luminescence, 9 h; luxN and CqsS knockout, AI-2 only;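 active = every replicate shows more than 75% inhibition of signal versus neutral control wells; inconclusive = half to three quarters of replicates exceed 75% inhibition; inactive = fewer than half of replicates exceed 75% inhibition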
# * hit, by the source's call; ? = inconclusive; · = no result shown.
SMILES,PHOSPHO1 inh,AI-2 QS modul,HSF-1 act,ALR inh,HSF1 inhib,HCV core dimer,JMH597 growth rt,BB721 const-QS lum,BB721 growth,AI-2 QS JMH597
O=C(Cc1ccc(Br)cc1)Nc1ccc(S(=O)(=O)N2CCCC2)cc1,-29,-96*,3,-13,3,9,33,?,3,99*
Fc1ccc(OCc2cc(-c3ccccc3)no2)cc1,23,-95*,51*,-4,26,-7,31,98*,33,98*
Cc1ccc2c(Cl)cc(Cl)c(OCC(=O)NCc3ccco3)c2n1,15,·,·,·,·,·,·,·,·,·
c1ccc2c(c1)[nH]c1ccccc12,·,6,0,-7,-4,-6,·,·,·,·
Cc1ccccc1OCCNC(=O)/C=C/c1ccccc1,-14,-82*,-10,·,5,-1,-28,94*,-12,96*
Cc1ccc(C2(C)NC(=O)N(CC(=O)NC(=O)NCCC(C)C)C2=O)cc1 (configuration not stated),-14,-85*,-4,-2,1,-5,-14,90*,-38,95*
CC(C)N(C(=O)CSc1nnnn1-c1ccc2c(c1)OCO2)C(C)C,20,9,-7,-2,-3,-2,·,·,·,·
COCCNc1c2c(nc3c(-c4ccccc4)c(C)nn13)CCC2,12,29,·,·,·,-2,·,·,·,·
CSc1ccc(C2N=C(c3ccccc3)NO2)cc1 (configuration not stated),6,-85*,-2,2,3,-6,31,95*,13,96*
COc1ccccc1CNC(=O)COc1ccc(S(=O)(=O)N2CCCC2)cc1,32,?,-8,-8,-4,4,19,85*,8,93*
CC(C)CCNC(=O)NC(=O)COc1ncnc2sccc12,26,-81*,18,-3,10,8,-6,96*,5,97*
CN(C)S(=O)(=O)c1ccc(NC(=O)CN2CCC(Cc3ccccc3)CC2)cc1,20,-91*,10,·,-1,4,2,94*,0,96*
COc1ccc(NC(=O)CN2C(=O)NC(c3ccccc3)(c3ccccc3)C2=O)cc1,12,-94*,-13,1,-3,-6,2,92*,14,96*
O=C(/C=C/c1ccccc1Cl)NCc1ccccc1,22,-94*,15,-7,12,-1,4,98*,17,99*
Cc1cc(Nc2ccc(Cl)cc2)n2ncnc2n1,44,6,-8,-5,-5,·,·,·,·,·
O=C(c1ccc([N+](=O)[O-])cc1)N1CCSC1c1ccccc1Cl (configuration not stated),43,5,-5,-54,2,1,·,·,·,·
Cc1cccc(C)c1NC(=S)N/N=C/c1c(Cl)cccc1Cl,25,18,-25,-1,-20,5,·,·,·,·
CCc1nn(CC(=O)Nc2ccc(Br)c(C)c2)c(=N)s1,25,-95*,6,99*,4,0,29,99*,6,99*
O=C(Nc1cc(-c2ccccc2)[nH]n1)c1ccccc1,22,-79*,4,11,-2,-6,14,88*,-19,93*
O=C(N/N=C/c1ccncc1)NC12CC3CC(CC(C3)C1)C2,8,16,-2,-13,-10,4,·,·,·,·
COC(=O)c1ccc(C(=O)OC)c(NC(=O)CCC(=O)O)c1,-5,13,-2,-16,-4,-2,·,·,·,·
O=C(Nc1ccc(S(=O)(=O)N2CCCC2)cc1)Nc1ccc(F)cc1F,30,-96*,0,-1,1,5,2,98*,1,99*
Cc1cccc(NC(=O)CN2C(=O)NC(C)(c3ccc4c(c3)OCO4)C2=O)c1 (configuration not stated),3,-87*,12,-3,6,-1,-5,88*,4,92*
CC1(c2ccc3c(c2)OCO3)NC(=O)N(CC(=O)Nc2ccc(N3CCOCC3)cc2)C1=O (configuration not stated),-7,-88*,4,7,-3,1,0,88*,-6,94*
Cc1ccc(/C=C/C(=O)NCc2cccs2)cc1,5,-75,11,21,11,-1,·,·,·,·
SMILES,PHOSPHO1 inh,AI-2 QS modul,HSF-1 act,ALR inh,HSF1 inhib,HCV core dimer,JMH597 growth rt,BB721 const-QS lum,BB721 growth,AI-2 QS JMH597
CC(=O)c1cccc(NS(=O)(=O)N2CCOCC2)c1,-1,6,18,-3,0,·,·,·,·,·
COc1ccc(Cl)cc1S(=O)(=O)NCc1nc2nc(C)cc(C)n2n1,18,36,3,-22,3,-4,·,·,·,·
CC(=O)C1=C(C)NC(SCC(N)=O)=C(C#N)C1c1ccco1 (configuration not stated),-54,23,32,-18,7,-4,·,·,·,·
Cc1ccc(NC(=O)CN2C(=O)NC(C)(c3ccc(Cl)cc3)C2=O)cc1 (configuration not stated),26,-88*,26,0,5,2,0,89*,9,94*
C[C@H]1CN=C(Nc2ccccc2)N1CCc1ccccc1,·,·,·,10,·,2,·,·,·,·
COC(=O)c1ccc(NC(=O)CN2C(=O)c3ccccc3S2(=O)=O)cc1,46,-90*,-17,-5,-9,-16,17,96*,4,97*
NC(=S)N/N=C/c1ccc(-c2ccc(SC(F)F)cc2)o1,22,-45,20,21,13,14,·,·,·,·
CCCCC[C@H]1CN(C2CCCCC2)C(=O)[C@@H]1CC(=O)NCc1ccccc1,-2,11,7,-13,-1,1,·,·,·,·
CNC(=O)N(C1=NCCCCC1)c1ccc(Br)cc1,6,7,-2,-4,2,1,·,·,·,·
Cc1ccccc1OCCNC(=O)c1ccc2ccccc2n1,-6,-78*,86*,-1,44,-7,24,91*,7,94*
CCCn1c(Nc2nc3ccccc3n2C)nc2ccccc21,10,18,-14,34,0,0,·,·,·,·
CCOC(=O)C1CCN(C(=O)C2CCN(S(=O)(=O)c3cc(Cl)ccc3OCC)CC2)CC1,·,7,1,-3,-2,0,·,·,·,·

# Source: PubChem BioAssay
